Calls of active or inactive are those of the source. The calls are words filed in the database; no cut-off is given here.
Experiments:
Mus musculus [1] = assay: Antiinflammatory activity in C57BL/6J mouse assessed as reduction in carrageenan-induced accumulation of inflammatory cells in paw tissue at 10 mg/kg, ip daily dosed 30 mins after carrageenan challenge and measured 74 hrs carrageenan challenge and 2 hrs post last dose by H and E staining based histopathological analysis; format: functional, organism-based
Mus musculus [2] = assay: Antiinflammatory activity in C57BL/6J mouse assessed as inhibition of carrageenan-induced paw edema at 10 mg/kg, ip daily dosed 30 mins after carrageenan challenge and measured 74 hrs carrageenan challenge and 2 hrs post last dose by caliper method relative to control; format: functional
Procedure, shortened: (§1)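 Female C57BL/6J mice, five per group; 50 μL λ-carrageenan (1% w/v in saline) injected subcutaneously into one hind paw, 50 μL saline into the other as non-inflamed control. Vehicle-only i.p. controls. Sacrifice 74 h after challenge and 2 h after last dose. Paw thickness measured palm to back with caliper. Edema = injected minus contralateral paw. Suppression % = treated versus control group.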

Mus musculus [3] = assay: Antiinflammatory activity against carrageenan-induced paw oedema in C57BL/6J mouse assessed as hind paw thickness at 10 mg/kg, ip daily dosed 30 mins after carrageenan challenge and measured 74 hrs carrageenan challenge and 2 hrs post last dose by caliper method (reference value: 3.05 millimeter); format: functional; procedure, shortened: as §1
MCF-10A = assay: Cytotoxicity against human MCF10A cells at 100 uM incubated for 24 hrs by CellTiter-96AQ based MTT assay; format: cell-based
Procedure, shortened: (§2)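 Cells seeded at 3000 per well and grown 24 h at 37 °C in CO₂. Treated with compound for 24 h at 37 °C, top concentration 100 μM. CellTiter 96AQ reagent added for 2 h more, then absorbance read at 490 nm.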

SK-BR-3 = assay: Cytotoxicity against human SKBR3 cells at 100 uM incubated for 24 hrs by CellTiter-96AQ based MTT assay; format: cell-based; details: sk-br-3, 24 h; procedure, shortened: as §2
Mus musculus [4] = assay: Antiinflammatory activity against carrageenan-induced paw oedema in C57BL/6J mouse assessed as paw swollen thickness at 10 mg/kg, ip daily dosed 30 mins after carrageenan challenge and measured 74 hrs carrageenan challenge and 2 hrs post last dose by caliper method (reference value: 0.68 millimeter); format: functional; procedure, shortened: as §1
[5] = target: C-X-C chemokine receptor type 4 (Homo sapiens) (UniProt P61073); assay: Inhibition of CXCR4-mediated chemotaxis in human MDA-MB-231 cells assessed as reduction in CXCL12alpha-induced cell invasion at 100 nM incubated for 22 hrs by hematoxylin/eosin dye-based matrigel assay relative to control
Procedure, shortened: (§3)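 Matrigel invasion chamber with MDA-MB-231 cells. Compound (100 nM) added to cells before seeding in the top chamber; CXCL12α 200 ng/mL in the bottom chamber as chemoattractant, serum-free medium. Incubated 22 h. Non-invading cells swabbed off; invaded cells fixed in methanol and H&E stained, then counted. Inhibition relative to untreated invasion.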

[6] = Half life in Sprague-Dawley rat at 10 mg/kg, ig measured for 5 min to 6 hrs by LC/MS/MS analysis; format: ADME, organism-based; details: in vivo, po
Procedure, shortened: (§4)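 Two male SD rats given 10 mg/kg intragastrically in 10% DMSO/90% PBS. Blood drawn at 5, 15, 30 min and 1, 2, 4, 6 h, centrifuged 4000 rpm for 5 min at 4 °C. Protein precipitation, then LC/MS/MS in SRM mode with internal standard. Parameters from noncompartmental analysis of plasma concentration-time data.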

Mus musculus [7] = assay: Antiinflammatory activity in C57BL/6J mouse assessed as reduction of carrageenan-induced inflammation and tissue damage in paw by measuring edema volume and thickness at 10 mg/kg, ip daily dosed 30 mins after carrageenan challenge and measured 74 hrs carrageenan challenge and 2 hrs post last dose by H and E staining based histopathological analysis; format: functional, organism-based
[8] = Tmax in Sprague-Dawley rat at 10 mg/kg, ig measured for 5 min to 6 hrs by LC/MS/MS analysis; format: ADME, organism-based; details: in vivo, po; procedure, shortened: as §4
[9] = target: C-X-C chemokine receptor type 4 (Homo sapiens) (UniProt P61073); assay: (§5) Competitive inhibition of biotinylated TN14003 binding to CXCR4 in human MDA-MB-231 cells preincubated for 10 mins followed by biotinylated-TN14003 addition measured after 30 mins by streptavidin-rhodamine staining based fluorescence microscopic analysis; format: cell-based
Procedure, shortened: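 MDA-MB-231 cells, 2 × 10⁴ per well, seeded two days ahead. Compound (1, 10, 100 or 1000 nM) added for 10 min at room temperature, then fixed in ice-cold 4% paraformaldehyde and rehydrated in PBS. Biotinylated TN14003 0.05 μg/mL for 30 min at RT, PBS washes, streptavidin-rhodamine (1:150) 30 min at RT. Read by fluorescence microscopy. EC = lowest concentration reducing rhodamine staining versus control.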

MDA-MB-231 = assay: Cytotoxicity against human MDA-MB-231 cells at 100 uM incubated for 24 hrs by CellTiter-96AQ based MTT assay; format: cell-based; details: mda-mb-231, 24 h; procedure, shortened: as §2
[10] = target: C-X-C chemokine receptor type 4 (Homo sapiens) (UniProt P61073); assay: Inhibition of CXCR4-mediated chemotaxis in human MDA-MB-231 cells assessed as reduction in CXCL12alpha-induced cell invasion incubated for 22 hrs by hematoxylin/eosin dye-based matrigel assay relative to control; details: concentration not given here; procedure, shortened: as §3
[11] = target: C-X-C chemokine receptor type 4 (Homo sapiens) (UniProt P61073); assay: as §5, with “Potency index, Ratio of EC for AMD3100 to EC for test compound for” for “Competitive”; format: cell-based

C-X-C chemokine receptor type 4 (Homo sapiens), sequence (P61073 whole entry): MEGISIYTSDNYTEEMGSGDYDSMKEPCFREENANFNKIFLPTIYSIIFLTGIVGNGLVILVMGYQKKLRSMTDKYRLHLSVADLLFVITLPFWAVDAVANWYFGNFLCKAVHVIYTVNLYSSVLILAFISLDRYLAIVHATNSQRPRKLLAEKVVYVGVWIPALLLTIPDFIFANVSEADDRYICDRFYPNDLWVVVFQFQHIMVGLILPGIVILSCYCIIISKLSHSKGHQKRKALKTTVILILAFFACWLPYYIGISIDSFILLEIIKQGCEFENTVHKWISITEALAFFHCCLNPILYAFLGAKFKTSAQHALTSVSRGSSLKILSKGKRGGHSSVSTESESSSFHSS

With `O=C(NCc1ccc(CNS(=O)(=O)c2ccc3c(c2)CCO3)cc1)c1ccc(F)cc1` the inhibition (Mus musculus [1]) was “Active”, the inhibition in vivo at 10 mg/kg (Mus musculus [2]) was 43% and the Activity (Mus musculus [3]) was 2.64 mm. The Activity (MCF-10A) was “Non-Toxic”, the Activity (SK-BR-3) was “Non-Toxic” and the Activity (Mus musculus [4]) was 0.21 mm. For the same compound, the inhibition [5] was 83%, the t1/2 [6] was 4.77 h and the inhibition (Mus musculus [7]) was “Active”. The Tmax [8] was 15 min, the EC [9] was 10 nM and the Activity (MDA-MB-231) was “Non-Toxic”.
In the case of `O=C(NCc1ccc(CNS(=O)(=O)c2cccc(C(F)(F)F)c2)cc1)c1ccc(F)cc1`, the inhibition in vivo at 10 mg/kg (Mus musculus [2]) is reported as 20%, the inhibition [5] is reported as 93% and the EC [9] is reported as 100 nM.
`Cc1ccc(S(=O)(=O)NCc2ccc(CNC(=O)c3ccc(F)cc3)cc2)cc1` gave an inhibition in vivo at 10 mg/kg (Mus musculus [2]) of 30% and an inhibition [10] of 65%.
In the case of `O=C(NCc1ccc(CNS(=O)(=O)c2ccc(F)c(F)c2)cc1)c1ccc(F)cc1`, the EC [9] is reported as 10 nM.
`O=C(NCc1ccc(CNS(=O)(=O)c2ccccc2F)cc1)c1ccc(F)cc1` gave an EC [9] of 10 nM.
`Cc1ccc(S(=O)(=O)NCc2ccc(CNC(=O)c3ccc(F)cn3)cc2)cc1` gave an EC [9] of 1000 nM.
`O=C(NCc1ccc(CNS(=O)(=O)c2cccc3ccccc23)cc1)c1ccc(F)cc1` gave an EC [9] of 1000 nM.
For `O=C(NCc1ccc(CNS(=O)(=O)c2ccc(CN3CCCC3)cc2)cc1)c1ccc(F)cc1`, the inhibition in vivo at 10 mg/kg (Mus musculus [2]) was 20%, the inhibition [5] was 92% and the Ratio [11] was 1000. It also gave an EC [9] of 1 nM.
For `Cc1ccccc1S(=O)(=O)NCc1ccc(CNC(=O)c2ccc(F)cc2)cc1`, the EC [9] was 100 nM.
Compound `Cc1cccc(S(=O)(=O)NCc2ccc(CNC(=O)c3ccc(F)cc3)cc2)c1` has an EC [9] of 1 nM.
`O=C(NCc1ccc(CNS(=O)(=O)c2ccc(Cl)cc2)cc1)c1ccc(F)cc1` gave an EC [9] of 100 nM.
Compound `O=C(NCc1ccc(CNS(=O)(=O)c2ccc([N+](=O)[O-])cc2)cc1)c1ccc(F)cc1` has an EC [9] of 1000 nM.
For `O=C(NCc1ccc(CNS(=O)(=O)c2ccccc2Cl)cc1)c1ccc(F)cc1`, the EC [9] was 1000 nM.
Work on `O=C(NCc1ccc(CNS(=O)(=O)c2ccc(-c3ccc(F)cc3)cc2)cc1)c1ccc(F)cc1` yielded an EC [9] of 100 nM.
In the case of `CCN(CC)Cc1ccc(S(=O)(=O)NCc2ccc(CNC(=O)c3ccc(F)cc3)cc2)cc1`, the Ratio [11] is reported as 1000 and the EC [9] is reported as 1 nM.
Compound `Cc1ccc(S(=O)(=O)NCc2ccc(CNC(=O)c3ccc(F)nc3)cc2)cc1` has an EC [9] of over 1000 nM.
In the case of `O=C(NCc1ccc(CNS(=O)(=O)c2ccc(CN3CCOCC3)cc2)cc1)c1ccc(F)cc1`, the inhibition in vivo at 10 mg/kg (Mus musculus [2]) is reported as 20%, the inhibition [5] is reported as 82% and the Ratio [11] is reported as 100. The EC [9] was 10 nM.
Compound `O=C(NCc1ccc(CNS(=O)(=O)c2ccc(F)cc2)cc1)c1ccc(F)cc1` has an EC [9] of 1 nM.
`O=C(NCc1ccc(CNS(=O)(=O)c2cccc(Cl)c2)cc1)c1ccc(F)cc1` showed an inhibition in vivo at 10 mg/kg (Mus musculus [2]) of 20%, an inhibition [5] of 95% and an EC [9] of 1 nM.
`O=C(NCc1ccc(CNS(=O)(=O)c2cccnc2)cc1)c1ccc(F)cc1` showed an EC [9] of 1000 nM.
In the case of `O=C(NCc1ccc(CNS(=O)(=O)c2cccc(F)c2)cc1)c1ccc(F)cc1`, the EC [9] is reported as 1000 nM.

Source: ChEMBL document CHEMBL4346702, “Development of CXCR4 modulators based on the lead compound RB-108” (Eur J Med Chem, 2019)
